An excerpt weighted towards active compounds, which were near 2.3% of everything screened.
MT1-MMP txn act: activates MT1-MMP transcription. HT1080 MT1-MMP promoter luciferase reporter, luminescence, overnight; active compounds read high. 86,000 compounds, 0.16% hits. activation factor at 10 µM;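 active = activation factor of at least 2 for MT1-MMP transcription at 10 µM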
JNK3 blocker: JNK3 (human) kinase inhibition; P53779; purified JNK3 kinase activity, HTS; inhibition, % at 8 µM; AID 746; 60,000 compounds, 0.61% hits; in the data active = inhibition above about 17%;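 note: 0% = DMSO and 100% = reference inhibitor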
SF1 activator: activators of human nuclear receptor SF-1; Q13285; CHO-K1 Gal4-SF-1 LBD luciferase reporter; % increase over DMSO SF-1-specific signal; activation, % at 10 µM; 65,000 compounds, 1.9% hits; AID 522;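 active = activation above the mean activation of all tested compounds plus 3 SD, cut at about 50% in these data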
Target sequence (Q13285 whole entry, looked up, the tested form may be a part): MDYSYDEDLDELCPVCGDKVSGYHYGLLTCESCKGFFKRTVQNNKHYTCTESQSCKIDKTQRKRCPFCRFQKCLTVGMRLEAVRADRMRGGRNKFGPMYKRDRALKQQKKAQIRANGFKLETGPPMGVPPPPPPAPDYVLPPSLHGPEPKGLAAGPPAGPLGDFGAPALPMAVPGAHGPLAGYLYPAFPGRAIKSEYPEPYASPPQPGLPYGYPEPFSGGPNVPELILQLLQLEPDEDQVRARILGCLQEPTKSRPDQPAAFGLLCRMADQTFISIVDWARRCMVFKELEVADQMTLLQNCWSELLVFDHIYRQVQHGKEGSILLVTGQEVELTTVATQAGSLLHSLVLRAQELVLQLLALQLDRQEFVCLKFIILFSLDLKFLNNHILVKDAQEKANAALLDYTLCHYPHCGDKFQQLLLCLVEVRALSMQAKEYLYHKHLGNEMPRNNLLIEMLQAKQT
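Test system: CHO-K1 cells co-transfected with Gal4 DBD–human SF-1 LBD, 5xGal4 luciferase reporter. Quantity: 4,000 cells per well. Compound: 10 µM only. Incubation: compound added 1 h post-seeding, 20 h exposure at 37 °C, 5% CO2. Detection: SteadyLite luciferase luminescence. Replication: one test per compound.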
RORa activator: activates the human nuclear receptor RORA | activation, % at 10 µM | CHO-K1 Gal4-RORA LBD luciferase reporter, luminescence; percent increase over mock-subtracted basal signal | P35398 | 65,000 compounds, 1.5% hits;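 active = activation above the mean of all tested compounds plus 3 SD, cut at about 49% in these data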;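 note: 0% = DMSO-treated RORA cells and 100% = added signal equal to DMSO minus mock-transfected cells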
Numbers without * were called inactive; . = no result shown.

SMILES	MT1-MMP txn act	JNK3 blocker	SF1 activator	RORa activator
COc1ccc(-c2cc3nc[nH]c(=O)c3s2)cc1	1.2	.	.	.
C=CCn1c(C)cc(C(=O)COc2nncc3ccccc23)c1C	1.2	.	39	80*
Cc1ccc2nc(NC(=O)c3ccc(Cl)s3)sc2c1	1.1	4	54*	86*
O=C(CNc1ccccc1)Nc1ccc(F)cc1	1.7	6	61*	3
CC(=O)c1cnc2cc(-c3ccccc3)nn2c1C	1.1	-7	50*	28
CCOC(=O)C1=C(C)N(CCCC(=O)O)C(=O)NC1c1cccc(OC)c1 (stereo not drawn)	1.1	.	.	.
COc1ccc(C2C(C#N)=C(N)SC(N)=C2C#N)cc1OC	1.1	22*	9	-6
Cc1ccc(C(=O)N2CCN(c3ccc(NC(=O)c4ccc(Br)o4)cc3)CC2)cc1	0.9	.	.	.
Cc1onc(-c2ccccc2)c1C(=O)Nc1nc(-c2cc(F)ccc2F)cs1	0.7	8	54*	18
COc1ccc(C(=O)N2CCCC(c3nc(-c4cccs4)no3)C2)cc1 (stereo not drawn)	1	4	-5	3
CCOc1ccc(N2Cc3ccccc3C2)cc1	1.2	5	62*	51*
CCOc1cc(C(=O)Nc2ccc3c(c2)OCO3)ccc1OC(F)F	1.1	0	15	21
O=C(Nc1ccc2c(c1)OCO2)C1CCCCN1S(=O)(=O)c1ccccc1 (stereo not drawn)	1	.	.	.
NC(=O)CSc1nnc(CCc2nc3ccccc3[nH]2)n1-c1ccccc1	1	.	.	.
O=C1COc2ccc(C(=O)c3ccccc3C(=O)NCc3ccccc3)cc2N1	0.9	.	.	.
CC(=O)c1sc(NC(=O)c2ccc(Cn3cc(Br)cn3)o2)nc1C	1	-2	-10	-9
CC(=O)N=C(N)Sc1nc2ccccc2[nH]1	1.4	-3	98*	31
CC(=O)c1cccc(NC(=O)COc2ccc(S(=O)(=O)N3CCCCC3)cc2)c1	1.2	2	3	2
COc1ccccc1N1CCN(c2ncnc3c2oc2ccccc23)CC1	1.2	1	43	56*
CCOC(=O)C1=C(CCc2ccccc2)NC(=O)NC1c1ccc(Cl)cc1 (stereo not drawn)	1.1	.	.	.
c1ccc(OCCOc2ncnc3ccccc23)cc1	1.5	15	50*	38
Cc1nnc2sc(-c3cc4ccccc4o3)nn12	1.3	3	34	57*
COc1ccc(Cn2c(C3CC3)nc3ccc(NC(C)=O)cc3c2=O)cc1	1.8	8	58*	77*
CC1CCC(NC(=O)Cn2ncc3ccccc32)CC1 (stereo not drawn)	1.6	1	52*	34
Cn1ncc2c(Nc3ccccc3Br)ncnc21	1	4	-5	-14
SMILES	MT1-MMP txn act	JNK3 blocker	SF1 activator	RORa activator
CCCCCn1c(CCCNC(=O)CC)nc2ccccc21	1.2	1	2	24
CCN1CCN(Cc2ccc(NC(=O)Nc3ccccc3OC)cc2)CC1	1.3	-5	29	49*
COC(=O)[C@@]1(Cc2ccccc2)[C@H]2c3cc(C(=O)N4CCCC4)n(CCN4CCNC4=O)c3C[C@H]2CN1C(=O)c1ccccc1	1.1	.	.	.
O=C1Cc2ccccc2N1c1c(Cl)cccc1Cl	2.2*	.	.	.
Cc1c(Cl)cccc1N1C(=O)c2ccccc2C1=O	1.1	1	11	-2
CCCOc1ccc(S(=O)(=O)n2cc(Br)c(=O)[nH]c2=O)cc1	1	-7	22	50*
CN(C)/C=N/c1sc2c(c1C#N)CC(C)(C)NC2(C)C	1.3	.	.	.
O=C(CN1C(=O)NC2(CCc3ccccc32)C1=O)Nc1cc(C(F)(F)F)ccc1N1CCOCC1 (stereo not drawn)	1	-1	8	13
CCC(=O)c1cn(CC(=O)NCc2cccnc2)c2ccccc12	1.1	-7	1	-13
CC(C)(C)N=Cc1cc(-c2ccccc2)sc1O	1.6	.	.	.
c1ccc(-c2nnc3sc(-c4cc5ccccc5o4)nn23)cc1	1.2	0	-18	-16
Cn1c(SCC(=O)c2ccccc2)nnc1-c1cnccn1	1.7	1	61*	30
CCOC(=O)c1cc(-c2ccccc2)sc1N	1.6	2	31	28
O=C(Nc1ccc2c(c1)OCCO2)c1c(F)cccc1F	0.8	-1	56*	47
O=C(Nc1cnc2sccn2c1=O)c1ccccc1Cl	1.2	.	52*	29
COc1ccc(NC2CC(=O)N(C(C)C)C2=O)cc1 (stereo not drawn)	1.3	-2	50*	10
O=C(Nc1ccc2c(c1)oc1ccccc12)c1cccnc1	1.6	-2	55*	38

Screening data as filed in PubChem BioAssay.
